According to ChEMBL document CHEMBL1155539, “Discovery of 4-[1-[([1-[4-(trifluoromethyl)benzyl]-1H-indol-7-yl]carbonyl)amino]cyclopropyl]benzoic acid (MF-766), a highly potent and selective EP4 antagonist for treating inflammatory pain” (Bioorg Med Chem Lett, 2010):

Assays:
Thromboxane A2 receptor = target: T1, Thromboxane A2 receptor (Homo sapiens, UniProt P21731); experiment: Displacement of [3H]SQ-29548 from human prostanoid TP receptor expressed in HEK293-EBNA cells after 60 mins by scintillation counting; format: cell-based
T1 sequence (P21731 whole entry): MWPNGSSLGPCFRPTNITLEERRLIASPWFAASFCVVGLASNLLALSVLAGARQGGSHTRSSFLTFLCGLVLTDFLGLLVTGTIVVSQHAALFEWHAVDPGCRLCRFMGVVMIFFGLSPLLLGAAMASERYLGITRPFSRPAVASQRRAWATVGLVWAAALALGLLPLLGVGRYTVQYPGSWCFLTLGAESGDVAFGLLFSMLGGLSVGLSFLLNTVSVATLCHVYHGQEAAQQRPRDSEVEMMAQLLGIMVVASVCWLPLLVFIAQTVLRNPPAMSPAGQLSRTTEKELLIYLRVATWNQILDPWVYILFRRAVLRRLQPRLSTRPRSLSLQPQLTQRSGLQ

[1] = target: T2, Prostaglandin E2 receptor EP4 subtype (Homo sapiens, UniProt P35408); experiment: Antagonist activity at prostanoid EP4 receptor in human whole blood assessed as inhibition of TNF-alpha-induced IP-10 release in presence EP4 agonist L-000902688; format: functional, tissue-based
T2 sequence (P35408 whole entry): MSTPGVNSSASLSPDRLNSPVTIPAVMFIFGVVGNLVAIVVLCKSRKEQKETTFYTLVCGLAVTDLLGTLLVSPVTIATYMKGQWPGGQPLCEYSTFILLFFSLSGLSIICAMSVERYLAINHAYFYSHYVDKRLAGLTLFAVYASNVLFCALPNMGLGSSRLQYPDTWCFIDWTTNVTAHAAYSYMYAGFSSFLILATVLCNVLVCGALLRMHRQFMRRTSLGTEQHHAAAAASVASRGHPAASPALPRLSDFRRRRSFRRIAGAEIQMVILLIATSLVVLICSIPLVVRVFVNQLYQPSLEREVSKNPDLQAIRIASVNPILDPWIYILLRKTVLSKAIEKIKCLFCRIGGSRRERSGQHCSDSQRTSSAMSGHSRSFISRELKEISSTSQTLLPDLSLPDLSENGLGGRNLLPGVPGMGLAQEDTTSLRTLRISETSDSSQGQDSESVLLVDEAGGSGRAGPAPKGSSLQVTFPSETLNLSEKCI

Hepatocyte [2] = experiment: Metabolic stability in human hepatocytes; format: ADME, cell-based
[3] = Plasma clearance in Sprague-Dawley rat at 5 mg/kg, iv and 20 mg/kg, po; format: ADME, organism-based
Procedure, shortened: (§1)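 Sprague-Dawley rats dosed iv at 5 mg/kg and po at 20 mg/kg. The iv group was n = 2 males given the free acid in 60% PEG 200 at 1 mL/kg. PK parameters were derived from plasma levels.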

[4] = Bioavailability in Sprague-Dawley rat at 5 mg/kg, iv and 20 mg/kg, po; format: ADME, organism-based; settings: in vivo; procedure, shortened: as §1
Hepatocyte [5] = experiment: Oxidative metabolism in rat hepatocytes assessed as protein covalent binding after 2 hrs; format: ADME, cell-based
Procedure, shortened: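 [3H]-labelled compound incubated with fresh rat or human hepatocytes for 2 h. Covalent protein binding was expressed as pmol-equiv/mg protein, and samples were checked for tritium loss by HPLC with radiometric detection.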

Rattus norvegicus = experiment: Antiinflammatory activity in rat assessed as inhibition of complete Freund's adjuvant-induced secondary paw swelling administered daily once 9 days after adjuvant challenge measured on day 18; format: functional
Procedure, shortened: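 Rat adjuvant-induced arthritis model with daily dosing in mg/kg/day. Dose groups were 0, 0.001, 0.01, 0.1 and 1 mg/kg, plus a non-AIA control group. Primary and secondary paw swelling were scored as % inhibition relative to vehicle-treated arthritic rats, and ED50 was estimated from the dose–response.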

[6] = Drug level in complete Freund's adjuvant challenged rat administered daily once 9 days after adjuvant challenge measured on day 18 after 2 hrs post dose; format: ADME, organism-based; settings: in vivo, read-out: Drug uptake
Procedure, shortened: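 In a separate rat AIA experiment with daily dosing, plasma drug levels were measured 2 h and 24 h after the final dose.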

[7] = target: T2, Prostaglandin E2 receptor EP4 subtype; experiment: Displacement of [3H]PGE2 from human prostanoid EP4 receptor expressed in HEK293-EBNA cells after 60 mins by scintillation counting; format: cell-based
[8] = target: T3, Prostaglandin E2 receptor EP3 subtype (Homo sapiens, UniProt P43115); experiment: Displacement of [3H]PGE2 from human prostanoid EP3 receptor expressed in HEK293-EBNA cells after 60 mins by scintillation counting; format: cell-based
T3 sequence (P43115 whole entry): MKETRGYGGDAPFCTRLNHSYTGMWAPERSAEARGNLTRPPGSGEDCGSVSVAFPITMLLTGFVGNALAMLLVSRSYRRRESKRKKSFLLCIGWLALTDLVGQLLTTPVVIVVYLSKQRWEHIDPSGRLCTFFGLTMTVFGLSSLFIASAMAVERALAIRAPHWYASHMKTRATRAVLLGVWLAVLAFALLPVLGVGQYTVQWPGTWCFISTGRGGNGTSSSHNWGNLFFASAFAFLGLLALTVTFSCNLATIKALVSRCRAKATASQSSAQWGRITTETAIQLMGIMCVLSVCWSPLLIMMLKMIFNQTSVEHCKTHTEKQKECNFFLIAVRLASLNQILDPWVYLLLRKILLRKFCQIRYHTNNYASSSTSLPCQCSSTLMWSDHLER

Canis familiaris = experiment: AUC (0 to 24 hrs) in Beagle dog at 4 mg/kg, po; settings: in vivo
[9] = Elimination half life in Beagle dog at 1 mg/kg, iv and 4 mg/kg, po; settings: in vivo, read-out: beta t1/2 (converted)
[10] = Volume of distribution in Beagle dog at 1 mg/kg, iv and 4 mg/kg, po; settings: in vivo

Q: What does the source list for O=C(O)c1ccc(C2(NC(=O)c3cccc4ccn(Cc5ccc(C(F)(F)F)cc5)c34)CC2)cc1?
A: Ki (Thromboxane A2 receptor): 6.7 µM; IC50 [1]: 0.0095 µM; Stability (Hepatocyte [2]): Stable; clearance [3]: 3.7 mL/min/kg; bioavailability [4]: 86%; Activity (Hepatocyte [5]): 61 pmolequiv/mg; ED100 (Rattus norvegicus): 0.025 mg/kg/day; concentration at 2 h [6]: 28 nM; Ki [7]: 0.00023 µM; Ki [8]: 7.4 µM; AUC (Canis familiaris): 15 µM·h; half-life [9]: 2.6 h; Vd [10]: 0.8 L/kg
